Measured values taken from ChEMBL document CHEMBL1926616, “Design, synthesis and biological evaluation of novel glycosylated diphyllin derivatives as topoisomerase II inhibitors” (Eur J Med Chem, 2012).
The source made the active and inactive calls. The rule behind the calls is not given here.

Experiments:
[1] = test system: HCT-116; assay: Cell cycle arrest in human HCT116 cells assessed as accumulation at G2/M phase at 1 to 10 uM using propidium iodide stain by FACS-flow cytometry; assay type: functional, cell-based; settings: TDE = time-dependent effect
[2] = test system: HCT-116; assay: Cell cycle arrest in human HCT116 cells assessed as accumulation at G0/G1 phase at 1 to 10 uM after 24 hrs using propidium iodide stain by FACS-flow cytometry; assay type: functional, cell-based
[3] = test system: K562; assay: Resistance index, ratio of IC50 for adriamycin-selected multi drug-resistant human K562 cells to IC50 for human K562 cells; assay type: functional
Method in brief: (§1)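 Resistance factor is the IC50 in the resistant line divided by the IC50 in the parental line. Both IC50s come from 72 h SRB/MTT growth-inhibition assays, derived by the Logit method from at least 3 independent tests.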

[4] = test system: HL-60; assay: Cell cycle arrest in human HL60 cells assessed as accumulation at G0/G1 phase at 1 to 10 uM using propidium iodide stain by FACS-flow cytometry; assay type: functional, cell-based; settings: TDE = time-dependent effect
[5] = test system: HL-60; assay: Cell cycle arrest in human HL60 cells assessed as accumulation at G2/M phase at 1 to 10 uM using propidium iodide stain by FACS-flow cytometry; assay type: functional, cell-based; settings: TDE = time-dependent effect
[6] = target: DNA topoisomerase 2-alpha (Homo sapiens) (UniProt P11388); assay: Inhibition of human topoisomerase 2-mediated decatenation of kinetoplast DNA at 100 uM after 15 mins by agarose gel electrophoresis
DNA topoisomerase 2-alpha (Homo sapiens), sequence (P11388 whole entry): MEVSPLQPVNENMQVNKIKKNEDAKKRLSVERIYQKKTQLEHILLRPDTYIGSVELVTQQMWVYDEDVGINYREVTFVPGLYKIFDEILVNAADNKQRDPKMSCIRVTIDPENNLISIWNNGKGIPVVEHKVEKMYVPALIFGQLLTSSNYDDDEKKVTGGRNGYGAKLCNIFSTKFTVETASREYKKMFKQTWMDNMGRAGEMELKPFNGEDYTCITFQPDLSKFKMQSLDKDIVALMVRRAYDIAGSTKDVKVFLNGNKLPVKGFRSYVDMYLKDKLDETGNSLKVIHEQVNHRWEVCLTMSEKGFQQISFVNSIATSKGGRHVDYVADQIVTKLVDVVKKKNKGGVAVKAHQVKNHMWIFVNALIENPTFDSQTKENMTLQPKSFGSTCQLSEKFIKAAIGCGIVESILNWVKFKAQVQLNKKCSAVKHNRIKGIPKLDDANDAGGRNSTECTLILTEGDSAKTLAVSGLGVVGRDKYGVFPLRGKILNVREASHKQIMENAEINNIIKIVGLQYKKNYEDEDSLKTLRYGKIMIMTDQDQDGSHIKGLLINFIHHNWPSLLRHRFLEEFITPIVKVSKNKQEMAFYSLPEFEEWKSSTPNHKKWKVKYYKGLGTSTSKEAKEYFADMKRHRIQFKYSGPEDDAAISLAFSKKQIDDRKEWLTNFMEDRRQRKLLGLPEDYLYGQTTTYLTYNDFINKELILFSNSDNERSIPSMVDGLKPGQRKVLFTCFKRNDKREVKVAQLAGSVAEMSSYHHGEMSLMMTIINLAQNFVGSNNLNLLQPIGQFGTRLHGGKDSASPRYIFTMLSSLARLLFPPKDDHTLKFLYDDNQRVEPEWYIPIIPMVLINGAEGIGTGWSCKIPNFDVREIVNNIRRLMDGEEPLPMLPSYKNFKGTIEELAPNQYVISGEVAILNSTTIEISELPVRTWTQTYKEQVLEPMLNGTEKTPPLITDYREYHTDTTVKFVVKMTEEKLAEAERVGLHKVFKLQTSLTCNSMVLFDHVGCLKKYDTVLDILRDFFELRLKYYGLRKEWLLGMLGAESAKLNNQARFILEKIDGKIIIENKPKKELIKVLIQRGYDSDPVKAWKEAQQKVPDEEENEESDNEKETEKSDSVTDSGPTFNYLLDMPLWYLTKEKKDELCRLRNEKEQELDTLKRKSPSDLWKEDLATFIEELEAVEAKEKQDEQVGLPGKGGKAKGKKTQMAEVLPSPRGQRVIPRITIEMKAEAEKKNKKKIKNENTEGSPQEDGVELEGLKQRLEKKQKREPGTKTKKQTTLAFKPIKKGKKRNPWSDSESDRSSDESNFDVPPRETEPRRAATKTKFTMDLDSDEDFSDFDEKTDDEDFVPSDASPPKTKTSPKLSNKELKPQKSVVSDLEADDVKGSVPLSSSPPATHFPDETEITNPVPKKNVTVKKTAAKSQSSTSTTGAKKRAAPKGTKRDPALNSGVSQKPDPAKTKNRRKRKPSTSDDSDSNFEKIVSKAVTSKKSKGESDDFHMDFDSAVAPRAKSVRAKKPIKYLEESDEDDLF
Method in brief: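 ATP-dependent kDNA decatenation by 1 unit Topo II in 50 mM Tris-HCl pH 7.7, 50 mM KCl, 5 mM MgCl2, 1 mM ATP, 0.5 mM DTT, 0.5 mM EDTA and BSA, run for 15 min at 37 °C. Stopped with 10% SDS, then run on 1% agarose in TAE at 4 V/cm for 1 h and stained with ethidium bromide.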

[7] = test system: KB; assay: Resistance index, ratio of IC50 for vincristine-selected multi drug-resistant human KB cells to IC50 for human KB cells; assay type: functional; method in brief: as §1
[8] = test system: MCF7; assay: Cytotoxicity against human MCF7 cells after 72 hrs by sulforhodamine B and MTT assay; assay type: functional, cell-based; settings: MCF7, 72 h
Method in brief: (§2)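 Log-phase cells were plated overnight and exposed for 72 h to a 5-concentration gradient, in triplicate wells. SRB arm: 10% cold TCA fixation for 1 h at 4 °C, 4 mg/ml SRB in 1% acetic acid for 15 min, dye dissolved in 10 mM Tris-HCl, read at 520 nm. MTT arm: 5 mg/mL MTT for 4 h at 37 °C, SDS-isobutanol-HCl solubilisation for 12–20 h, read at 570 nm. IC50 by Logit method from at least 3 independent tests.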

[9] = test system: HL-60; assay: Cell cycle arrest in human HL60 cells assessed as accumulation at G0/G1 phase at 1 uM after 24 hrs using propidium iodide stain by FACS-flow cytometry (reference value: 39%); assay type: functional
[10] = test system: HL-60; assay: Cell cycle arrest in human HL60 cells assessed as accumulation at G2/M phase after 24 hrs using propidium iodide stain by FACS-flow cytometry; assay type: functional, cell-based
[11] = test system: HCT-116; assay: Cell cycle arrest in human HCT116 cells assessed as accumulation at G0/G1 phase after 24 hrs using propidium iodide stain by FACS-flow cytometry; assay type: functional, cell-based
[12] = test system: KB; assay: Cytotoxicity against vincristine-selected multi drug-resistant human KB cells after 72 hrs by sulforhodamine B and MTT assay; assay type: functional, cell-based
Method in brief: (§3)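 Log-phase cells were seeded, preincubated (overnight for SRB, 24 h for MTT), then given a five-concentration gradient in triplicate wells for 72 h. For MTT, reagent was added for 4 h at 37 °C, solubilized in SDS-isobutanol-HCl for 12-20 h, and read at 570 nm. IC50 was derived by the Logit method from at least 3 independent tests.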

[13] = test system: HCT-116; assay: Cell cycle arrest in human HCT116 cells assessed as accumulation at G0/G1 phase at 1 to 10 uM using propidium iodide stain by FACS-flow cytometry; assay type: functional, cell-based; settings: TDE = time-dependent effect
[14] = test system: HCT-116; assay: Cytotoxicity against human HCT116 cells after 72 hrs by sulforhodamine B and MTT assay; assay type: functional, cell-based; settings: HCT-116, 72 h; method in brief: as §2
[15] = test system: HL-60; assay: Cell cycle arrest in human HL60 cells assessed as accumulation at S phase at 1 uM after 24 hrs using propidium iodide stain by FACS-flow cytometry (reference value: 38.4%); assay type: functional
[16] = test system: K562; assay: Cytotoxicity against adriamycin-selected multi drug-resistant human K562 cells after 72 hrs by sulforhodamine B and MTT assay; assay type: functional, cell-based; settings: K562, 72 h; method in brief: as §3
[17] = test system: HL-60; assay: Cell cycle arrest in human HL60 cells assessed as accumulation at S phase at 10 uM after 24 hrs using propidium iodide stain by FACS-flow cytometry (reference value: 38.4%); assay type: functional
[18] = test system: HL-60; assay: Cell cycle arrest in human HL60 cells assessed as accumulation at G2/M phase at 1 uM after 24 hrs using propidium iodide stain by FACS-flow cytometry (reference value: 22.6%); assay type: functional
[19] = test system: K562; assay: Cytotoxicity against human K562 cells after 72 hrs by sulforhodamine B and MTT assay; assay type: functional, cell-based; settings: K562, 72 h; method in brief: as §3
[20] = test system: HL-60; assay: Cell cycle arrest in human HL60 cells assessed as accumulation at G0/G1 phase after 24 hrs using propidium iodide stain by FACS-flow cytometry; assay type: functional, cell-based
[21] = test system: HL-60; assay: Cell cycle arrest in human HL60 cells assessed as accumulation at G0/G1 phase at 10 uM after 24 hrs using propidium iodide stain by FACS-flow cytometry (reference value: 39%); assay type: functional
[22] = test system: HL-60; assay: Cell cycle arrest in human HL60 cells assessed as accumulation at G2/M phase at 10 uM after 24 hrs using propidium iodide stain by FACS-flow cytometry (reference value: 22.6%); assay type: functional
[23] = test system: HL-60; assay: Induction of apoptosis in human HL60 cells assessed as DNA fragmentation at 10 uM after 36 hrs by gel electrophoresis; assay type: functional, cell-based
Method in brief: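 HL-60 cells were seeded and exposed to compound for 36 h. Harvested cells were lysed with an equal volume of 1.2% SDS, and the fragmented DNA was extracted and resolved by gel electrophoresis.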

[24] = test system: KB; assay: Cytotoxicity against human KB cells after 72 hrs by sulforhodamine B and MTT assay; assay type: functional, cell-based; method in brief: as §2
[25] = test system: HCT-116; assay: Cell cycle arrest in human HCT116 cells assessed as accumulation at G2/M phase after 24 hrs using propidium iodide stain by FACS-flow cytometry; assay type: functional, cell-based
[26] = test system: HCT-116; assay: Cell cycle arrest in human HCT116 cells assessed as accumulation at G2/M phase at 1 to 10 uM after 24 hrs using propidium iodide stain by FACS-flow cytometry; assay type: functional, cell-based

Compound	Activity [1]	Activity [2]	Ratio IC50 [3]	Activity [4]	Activity [5]	inhibition [6]	Ratio IC50 [7]	IC50 [8]	Activity [9]	Activity [10]	Activity [11]	IC50 [12]	Activity [13]	IC50 [14]	Activity [15]	IC50 [16]	Activity [17]	Activity [18]	IC50 [19]	Activity [20]	other results
COc1cc2c(O[C@@H]3OC[C@@H](O)[C@H](O)[C@H]3O)c3c(c(-c4ccc5c(c4)OCO5)c2cc1OC)C(=O)OC3	tde	Active	13.4	tde	tde	inactive	2.9	1550 nM	45.6%	Dose-dependent effect	Dose-dependent effect	1190 nM	tde	820 nM	35.5%	58800 nM	33.8%	18.9%	4400 nM	Dose-dependent effect	Activity [21]: 47%; Activity [22]: 19.2%; Activity [23]: Active; IC50 [24]: 410 nM; Activity [25]: Dose-dependent effect; Activity [26]: Active
COc1cc2c(O[C@@H]3O[C@H](C)[C@@H](O)[C@H](O)[C@H]3O)c3c(c(-c4ccc5c(c4)OCO5)c2cc1OC)C(=O)OC3 [PATENTIFLORIN A]	tde	Active	11.3	tde	tde	inactive	6.2	440 nM	45.9%	Dose-dependent effect	Dose-dependent effect	573 nM	tde	990 nM	38%	16100 nM	22.8%	16.1%	1430 nM	Dose-dependent effect	Activity [21]: 54.4%; Activity [22]: 22.8%; Activity [23]: Active; IC50 [24]: 93 nM; Activity [25]: Dose-dependent effect; Activity [26]: Active
